Reference: ChEMBL document CHEMBL3045665, “Synthesis and in vitro antiproliferative activity of novel (4-chloro- and 4-acyloxy-2-butynyl)thioquinolines” (2011)
In brackets after ≈: the same amount, converted by molar mass.

What was measured:
Type in all cases: functional
[1] = Antiproliferative activity against Homo sapiens (human) SW707 cells after 72 hr; conditions: SW707, 72 h, read-out: ID50 (the source's name)
Outline: (§1)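 Cells in opti-MEM with 2 mM glutamine, streptomycin, penicillin and 5% FCS at 37°C and 5% CO2. Plated at 10^4 cells/well 24 h before treatment, then exposed 72 h to 0.1–100 µg/ml (1 mg/ml stock in 10% DMSO, diluted in medium). Cells fixed with cold 50% TCA, stained with 0.4% SRB, dye extracted in 10 mM Tris, OD 540 nm. ID50 versus untreated control. Triplicates, 3–5 experiments.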

B16 = assay: Antiproliferative activity against Mus musculus (mouse) B16 cells after 72 hr; conditions: B16, 72 h, read-out: ID50 (the source's name); outline: as §1
CCRF-CEM = assay: Antiproliferative activity against Homo sapiens (human) CCRF-CEM cells after 72 hr; conditions: read-out: ID50 (the source's name)
Outline: (§2)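 Leukemia cells were grown in suspension in opti-MEM with 2 mM glutamine, antibiotics and 5% FCS (37°C, 5% CO2) and seeded at 10^4 cells/well 24 h beforehand. They were exposed 72 h to 0.1–100 µg/ml (1 mg/ml stock in 10% DMSO). MTT was added for the final 3–4 h, followed by SDS/DMF lysis for 24 h and OD at 570 nm. ID50 is relative to untreated control; triplicates, 3–5 experiments.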

T47D = assay: Antiproliferative activity against Homo sapiens (human) T47D cells after 72 hr; conditions: read-out: ID50 (the source's name); outline: as §1
P388 = assay: Antiproliferative activity against Mus musculus (mouse) P388 cells after 72 hr; conditions: P388, 72 h, read-out: ID50 (the source's name); outline: as §2

IC50 (B16) [µg/mL] | IC50 (CCRF-CEM) [µg/mL] | IC50 (T47D) [µg/mL] | IC50 (P388) [µg/mL] | SMILES | IC50 [1] [µg/mL]
4 (≈ 14.2 µM) | 3.7 (≈ 13.1 µM) | 3.2 (≈ 11.3 µM) | 13.4 (≈ 47.5 µM) | ClCC#CCSc1cnc2ccccc2c1Cl | 3.3 (≈ 11.7 µM)
16.9 (≈ 57.5 µM) | 2.5 (≈ 8.51 µM) | 3.9 (≈ 13.3 µM) | 2.7 (≈ 9.19 µM) | CSc1cnc2ccccc2c1SCC#CCCl | 3.7 (≈ 12.6 µM)
52.8 (≈ 166 µM) | 2.9 (≈ 9.12 µM) | 5.8 (≈ 18.2 µM) | 3 (≈ 9.44 µM) | C#CCSc1cnc2ccccc2c1SCC#CCCl | 12.9 (≈ 40.6 µM)
43.4 (≈ 125 µM) | 3.3 (≈ 9.49 µM) | 5.3 (≈ 15.2 µM) | 5.1 (≈ 14.7 µM) | OCC#CCSc1cnc2ccccc2c1SCC#CCCl | 19.8 (≈ 56.9 µM)
53.8 (≈ 131 µM) | – | – | – | O=C(O)c1ccccc1C(=O)OCC#CCSc1cnc2ccccc2c1Cl | –
11.4 (≈ 28.9 µM) | 15.4 (≈ 39.1 µM) | 22.8 (≈ 57.9 µM) | 32.8 (≈ 83.3 µM) | O=C(/C=C/c1ccccc1)OCC#CCSc1cnc2ccccc2c1Cl | 48.8 (≈ 124 µM)
18.1 (≈ 42.7 µM) | 14.5 (≈ 34.2 µM) | 36.1 (≈ 85.2 µM) | 35 (≈ 82.6 µM) | CSc1cnc2ccccc2c1SCC#CCOC(=O)c1ccccc1C(=O)O | 28.1 (≈ 66.3 µM)
3.1 (≈ 6.59 µM) | 4 (≈ 8.5 µM) | 3.2 (≈ 6.8 µM) | 19.1 (≈ 40.6 µM) | CSc1cnc2ccccc2c1[Se]CC#CCOC(=O)c1ccccc1C(=O)O | 3.7 (≈ 7.87 µM)
17.8 (≈ 46.9 µM) | 22.2 (≈ 58.5 µM) | – | – | CSc1cnc2ccccc2c1SCC#CCOC(=O)c1ccccc1 | –
2.1 (≈ 4.92 µM) | 1.9 (≈ 4.46 µM) | 2.2 (≈ 5.16 µM) | 3.5 (≈ 8.21 µM) | CSc1cnc2ccccc2c1[Se]CC#CCOC(=O)c1ccccc1 | 3.6 (≈ 8.44 µM)
5.5 (≈ 15.8 µM) | 13.2 (≈ 38 µM) | 34.2 (≈ 98.4 µM) | 34.7 (≈ 99.9 µM) | CCOC(=O)OCC#CCSc1c(SC)cnc2ccccc12 | 33.1 (≈ 95.3 µM)
9.4 (≈ 23.2 µM) | 18.1 (≈ 44.6 µM) | 71.9 (≈ 177 µM) | – | CSc1cnc2ccccc2c1SCC#CCOC(=O)/C=C/c1ccccc1 | 66.6 (≈ 164 µM)
3.1 (≈ 6.85 µM) | 17.8 (≈ 39.3 µM) | 4.3 (≈ 9.5 µM) | 43.9 (≈ 97 µM) | CSc1cnc2ccccc2c1[Se]CC#CCOC(=O)/C=C/c1ccccc1 | 4.7 (≈ 10.4 µM)
14.7 (≈ 34.2 µM) | 50.9 (≈ 118 µM) | – | – | C#CCSc1cnc2ccccc2c1SCC#CCOC(=O)/C=C/c1ccccc1 | –

SMILES | IC50 (B16) [µg/mL] | IC50 (CCRF-CEM) [µg/mL] | IC50 (T47D) [µg/mL] | IC50 (P388) [µg/mL] | IC50 [1] [µg/mL]
CSc1cnc2ccccc2c1[Se]CC#CCCl | 3.5 (≈ 10.3 µM) | 1.7 (≈ 4.99 µM) | 0.7 (≈ 2.05 µM) | 0.4 (≈ 1.17 µM) | 3.2 (≈ 9.39 µM)
C#CCSc1cnc2ccccc2c1[Se]CC#CCCl | 7.1 (≈ 19.5 µM) | 1.8 (≈ 4.93 µM) | 0.4 (≈ 1.1 µM) | 0.8 (≈ 2.19 µM) | 3.2 (≈ 8.77 µM)
OCC#CCSc1cnc2ccccc2c1[Se]CC#CCCl | 3.8 (≈ 9.63 µM) | 2.6 (≈ 6.59 µM) | 1.7 (≈ 4.31 µM) | 2 (≈ 5.07 µM) | 3.3 (≈ 8.36 µM)
